Measurements published in ChEMBL document CHEMBL4513216, “Probing the Open Global Health Chemical Diversity Library for Multistage-Active Starting Points for Next-Generation Antimalarials” (ACS Infect Dis, 2020).

Assay: Toxicity liver stage against HepG2, at 10uM
Type: cell-based
Parameters: test concentration 10 uM, cell line HepG2-A16-CD81EGFP
Conditions: human, HepG2-A16-CD81EGFP cells; read-out: INHIBITION
Outline: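 Uninfected HepG2-A16-CD81EGFP cells, 3 × 10^3 per well, 1536-well, plated on prespotted compound at 10 μM final, parasite-free screening media added to match infected plates; puromycin 10 μM positive, DMSO 0.5% negative; run in parallel with 48 h PbLuc assay at 37 °C, 5% CO2; viability by CellTiter-Glo luminescence, normalized to controls.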

Structure (SMILES)	cytotoxicity at 10 µM
CC(C(=O)N1CCCC1)N1CCCN(C(=O)Oc2ccccc2)CC1 (configuration not stated)	3.4%
CCn1cc(NC(=O)NCCc2ccc3c(c2)OCCO3)cn1	-7.72%
CCOC(=O)CC1(Nc2nc(C)nc3c2cnn3C)CCCCC1	5.03%
Cc1nn(-c2ccccc2)c(C)c1-c1ccnc(N2CCC(O)CC2)n1	-1.74%
CCOc1ncccc1CNCc1c(C)nn(C)c1N(C)C	-1.35%
O=C(COCCOc1ccccc1)NC1CCN(c2ncccn2)CC1	-4.9%
CC(C)(C)CNS(=O)(=O)C1CS(=O)(=O)c2ccccc21 (configuration not stated)	14.3%
CCn1cc(NC(=O)NCC(C)N(C)C)cn1 (configuration not stated)	-18.8%
Cc1nc(C(C)NC(=O)c2cn(CCC3CCCCC3)nn2)n[nH]1 (configuration not stated)	9.21%
CCn1c(CN(C)Cc2cnc(C)s2)nc2cc(F)ccc21	-31.9%
CCC[C@@H]1CN(C(=O)c2ccccc2-c2ccccc2)C[C@H]1N(C)C	2.16%
COCc1nnn2c1CN(C(=O)c1c[nH]cn1)CCC2	2.02%
CN1C[C@H](c2ccccc2)[C@H]2CN(C(=O)Cc3cccc(O)c3)CC[C@H]21	4.98%
O=C(Cc1cccc(F)c1F)NS(=O)(=O)c1ccc(Cl)cc1F	-6.11%
CC(NS(=O)(=O)CCCC#N)c1cccc(-n2cccn2)c1 (configuration not stated)	1.42%
Cc1ccc([C@@H]2CN(C(=O)c3ccccc3C)C[C@H]2N(C)C)cc1	-8.29%
CC1(NC(=O)Cc2csc(-c3cccc(Cl)c3)n2)CCS(=O)(=O)C1 (configuration not stated)	-3.61%
CSCC(=O)N1CCC2(CC1)c1ccccc1CC2O (configuration not stated)	-19.8%
Cc1ccc(C(=O)N2CCN(C(=O)NC(C)Cn3ccnc3)CC2)o1 (configuration not stated)	-1.47%
CC(=O)Nc1ccc(-n2cncn2)c(F)c1	-11.3%
CCCn1nc(-c2nc(COC)no2)ccc1=O	-11.6%
CCc1ccc(CN2CCc3ncnc(-c4cccnc4)c3CC2)o1	12.8%
CCN1CCC(N2CCN(c3cc(-c4nc(C)no4)ccn3)CC2)CC1	-3.79%

Structure (SMILES)	cytotoxicity at 10 µM
CNC(=O)[C@@]12CCO[C@@H]1CCN(S(=O)(=O)c1ccc(C)cc1)C2	-69.9%
Cc1csc(CNc2cnc3c(c2)c(C)nn3C)n1	0.739%
CC(C)Cn1c(=O)n(CCCn2cccn2)c2cc(C(=O)O)cnc21	1.18%
COc1cccc(CNCc2cccnc2)c1	-1.13%
CCC(O)CN1CCN(C(=O)c2cc(Cl)cc3cccnc23)CC1 (configuration not stated)	-13.7%
CC(C)c1noc(CCNC(=O)NCC2Cc3ccccc3O2)n1 (configuration not stated)	7.4%
CC(Cn1cccn1)NCc1nc(-c2cccs2)no1 (configuration not stated)	-8.7%
Cc1cccc(-n2cc3[nH]c(=O)[nH]n3c2=O)c1	2.48%
N[C@@H]1CCN(Cc2cc(-c3ccccc3OC(F)(F)F)no2)C[C@H]1O	2.42%
CCCc1nc(N2CCCN(c3ccncc3)CC2)c2cnn(C)c2n1	-2.47%
Oc1nc(C2CC2)nc2c1nnn2C1CCN(Cc2ccoc2)CC1	6.01%
O=C(c1ccc2ccccc2n1)N1CCC2(CCN2c2ncccn2)C1 (configuration not stated)	-114%
CC(C)c1nc(C2CCCN2CCOCC2CC2)no1 (configuration not stated)	1.8%
CCCN1CCC(Nc2nc(C)ns2)CC1	-8.92%
COc1ccc(C(=O)N2CCOCC2c2ccc(C)o2)cc1 (configuration not stated)	-2.24%
Cc1cnc(N2CCC3(CCN(Cc4csc(C)n4)C3=O)C2)nc1 (configuration not stated)	-102%
COCCCC(=O)N(C)c1ccc(F)c(Cl)c1	-0.577%
CN(C)CCO[C@H]1CN(Cc2ccco2)[C@@H]2COC[C@H]12	-98.2%
Cc1[nH]nc2ncc(C(=O)N3CCN(CC(C)O)CC3)cc12 (configuration not stated)	-1.73%
COCC(C)NC(=O)c1cc(C)n(-c2cccc(OC)c2)c1C (configuration not stated)	-13.9%
O=C(c1cc(Cl)ccc1OC1CCN(C2CCCC2)CC1)N1CCCO1	-2.54%
CCc1nc(C2CCCN2Cc2nc3ccccc3o2)no1 (configuration not stated)	3.06%
COc1ncccc1C(=O)N1CCC(c2nnc(C3CC3)o2)CC1	3.61%

Structure (SMILES)	cytotoxicity at 10 µM
CSc1ncc(C(=O)N2C[C@@H]3CC[C@H]2CN(Cc2ccccc2)C3)cn1	-7.49%
CSCC(C)(O)CNc1cccc(F)c1C#N (configuration not stated)	0.462%
CC(C)(C)c1cc(=O)n2c(n1)SCC(C(=O)NCc1ccccn1)C2 (configuration not stated)	-6.88%
O=C(CC1CCc2ccccc21)NCCSc1ccccn1 (configuration not stated)	-0.214%
CNC(=O)CN1CCO[C@H]2CN(C(=O)C3CC3)C[C@H]21	7.52%
O=C(NCC1CC1)[C@H]1CC[C@@H]2[C@@H](CCN2Cc2ccoc2)O1	-14.1%
COCCN(Cc1ccccc1)C(=O)c1csc(-c2nnc[nH]2)n1	4.9%
Cn1ncc2c(N3CCC(CC(=O)N4CCCC4)CC3)ncnc21	4.19%
COCCC1(CNC(=O)NCC2CCC2)CCC1	-10.1%
CCn1nccc1CNC(=O)C1CC1	-12.2%
Cc1ccc(C(=O)N2C[C@H]3CCC[C@@]3(COc3ccccn3)C2)nc1	-2.23%
O=C(NCc1ccccc1)N1Cc2nc(COCC3CC3)oc2C1	8.67%
Cc1cc(S(=O)(=O)Nc2onc(C)c2C)sc1C	5.54%
COc1ccc(-c2cnc3n2CCNC32CCN(S(C)(=O)=O)CC2)cc1	-2.72%
c1ccc(-c2noc(CN3CCc4c(ncn4C4CC4)C3)n2)nc1	-5.11%
CC(C)(C)c1ccc(C2(C(=O)NCCS(C)(=O)=O)CC2)cc1	2.91%
CN1CCN(Cc2c(-c3ccco3)[nH]c3ncccc23)CC1	5.63%
CCNC(=O)NC(=O)CN1CCOC(c2ccccc2Cl)C1 (configuration not stated)	6.58%
Cc1nc2cc(=O)[nH]n2c(C)c1CNC(=O)c1cnn(C(C)(C)C)c1	-4.01%
Cc1cccc(CC(=O)N2CCCCC2CN)c1 (configuration not stated)	5.68%
Cc1cc(NC(=O)CCNC(C)(C)c2nc(C)c(C)s2)no1	11.7%
CCNC(=O)N(C)Cc1ccc(SC)c(OC)c1	-13.1%
CCNC(=O)C1CCN(Cc2csc(-c3ccc(C)o3)n2)CC1	6.26%

Structure (SMILES)	cytotoxicity at 10 µM
Clc1cccc(OCCCN2CCOC(Cn3cncn3)C2)c1 (configuration not stated)	-3.78%
CCS(=O)(=O)N1CCC2(C1)C(=O)N(C)CCN2Cc1ccncc1 (configuration not stated)	-4.78%
CCN1CCN(C(=O)c2ccc3c(c2)CCCN3)[C@H]2CS(=O)(=O)C[C@H]21	-57.8%
Cc1csc(C2CCCN(C(=O)c3ccc(=O)n(C)n3)C2)n1 (configuration not stated)	6.76%
Cc1ccc(-c2nnc([C@H]3CCN(C4CCC4)C3)o2)cc1	8.81%
Cc1sc2ncnc(N3CCCC3Cn3cccn3)c2c1C (configuration not stated)	2.62%
CCc1c(O)nc2nc(N3CCOCC3)nn2c1C	10.8%
COC(=O)C1CN(CC(=O)Nc2cc(F)ccc2F)c2ccccc21 (configuration not stated)	8.32%
COc1c(C)cnc(CN2CCC(N(C)C(=O)C3CC3)CC2)c1C	-2.74%
COCCN1CCCCC12CC(=O)N(c1ccccc1OC)C2 (configuration not stated)	-92.6%
Cc1nc(C)n(CC2CCCN2c2ncnc3sccc23)n1 (configuration not stated)	-1.09%
CS(=O)(=O)N1CCCN(c2nccn3cnnc23)CC1	-8.85%
CNS(=O)(=O)c1ccc(CNC(=O)NCC2CCC2)cc1	6.26%
Cc1cnn(CCNCc2csc(-c3ccc4c(c3)OCO4)n2)c1	-6.41%
Cc1noc(CN(C)Cc2ccc3c(c2)OCO3)n1	-13.2%
Cc1noc(C)c1CCC(=O)NCCc1cccs1	-3.11%
CC(COc1ccccc1F)NC(=O)N[C@@H]1C=C[C@H](CO)C1 (some centres not stated)	3.53%
Cc1nc2c(c(C)c1CC(=O)NCc1cccs1)c(=O)[nH]n2C	-34.2%
NC1CCCCN(Cc2ccccc2CS(=O)(=O)c2ccccc2)C1 (configuration not stated)	-20.9%
Cn1nc(C(C)(C)C)cc1NC(=O)Cn1ccnc1	1.5%
CC(C)(C)c1ccc(S(=O)(=O)CCNC(=O)c2cnccn2)cc1	4.92%
CCN1CCC(CC(=O)N2CCc3sc(C(=O)N(C)C)cc3C2)CC1	-21.1%
CC(NC(=O)NCCC(=O)OC(C)(C)C)c1nncn1C (configuration not stated)	2.49%

Structure (SMILES)	cytotoxicity at 10 µM
CCN(C)CC1CCN(S(=O)(=O)c2cc(C)c(F)cc2Cl)C1 (configuration not stated)	-8.38%
CC(C)NC(=O)N1CCC2(COCc3cnc(N4CCOCC4)nc32)C1 (configuration not stated)	-8.75%
c1ccc(Cn2cc(CNC3CCc4ncnn4C3)cn2)cc1 (configuration not stated)	-1.61%
CNc1nc2cn(CCc3ccc(C)cc3)c(=O)c-2c[nH]1	6.36%
CNC(=O)c1ccc(C2CN(C(=O)c3coc(C)n3)CCO2)nc1 (configuration not stated)	-7.69%
O=C(CCC1CCN(C2Cc3ccccc3C2)CC1)NCC1CCCO1 (configuration not stated)	7.36%
O=C(Cc1csc(-c2ccco2)n1)N1CCN(c2cnccn2)CC1	0.0241%
Cn1ccnc1C(=O)N1CCC(Cn2cc(-c3ccsc3)nn2)CC1	-6.46%
Cn1cc(CN2C[C@@H]3CN(Cc4ccoc4)CCO[C@@H]3C2)cn1	6.97%
Cc1nnsc1C(=O)N1CC(c2nc3ccccc3[nH]2)C1	4.17%
CCOc1ccc(NC(=O)Cc2cc(C)[nH]n2)cc1CO	0.335%
COC1COC2(CCN(Cc3ccccc3C)CC2)C1 (configuration not stated)	2.84%
CNC(=O)c1cccc(CNC(C)c2cc(C)ccc2OC(F)F)c1 (configuration not stated)	20.2%
NC(=O)N1CCC2(CC1)CN(Cc1cccnc1)C(=O)CO2	3.63%
Cc1nn(C)c(C)c1CC(=O)N1CCCC(n2cccn2)C1 (configuration not stated)	-13.7%
c1ccc2c(N3CCCCC3Cn3cccn3)ncnc2c1 (configuration not stated)	-5.33%
CN(C)CCN(Cc1ccc(F)cc1)C(=O)c1ccn(C)c(=O)c1	-4.62%
Cc1cnc(CN(Cc2ccccc2)CC2CCOCC2)cn1	15.6%
CC(=O)N(Cc1noc(C)n1)C1CCN(Cc2cc(C)on2)C1 (configuration not stated)	4.38%
CC(c1ccon1)N(C)C(=O)C1CCN(C(=O)C2CC2)CC1 (configuration not stated)	-2.71%
